Laboratory results taken from ChEMBL document CHEMBL4316620, “Dihydropyrrolones as bacterial quorum sensing inhibitors” (Bioorg Med Chem Lett, 2019).
Active and inactive are the calls of the source. The calls are words filed in the database; no cut-off is given here.

Experiments:
Pseudomonas aeruginosa [1] = experiment: Toxicity in Pseudomonas aeruginosa MH602 PlasB::gfp assessed as inhibition of bacterial growth at 62.5 uM incubated for 15 hrs by spectrophotometry; type: organism-based; details: MH602, 15 h, read-out: GI
Pseudomonas aeruginosa [2] = experiment: Toxicity in Pseudomonas aeruginosa MH602 PlasB::gfp assessed as inhibition of bacterial growth at 125 uM incubated for 15 hrs by spectrophotometry; type: organism-based; details: MH602, 15 h, read-out: GI
[3] = Inhibition of quorum sensing system in Pseudomonas aeruginosa MH602 PlasB::gfp at 250 uM incubated for 15 hrs by GFP reporter gene assay
Summary of the method: (§1)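 Reporter strain P. aeruginosa PlasB::gfp (PAMH602) makes its own AHL; lasB promoter drives GFP-ASV. Cultures incubated with compound over 250–31.25 µM at 37 °C for 15 h, then GFP fluorescence read at 535 nm. QSI expressed as % relative to untreated PAMH602 negative control. Furanone positive control.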

Pseudomonas aeruginosa [4] = experiment: Toxicity in Pseudomonas aeruginosa MH602 PlasB::gfp assessed as inhibition of bacterial growth at 31.25 uM incubated for 15 hrs by spectrophotometry; type: organism-based; details: MH602, 15 h, read-out: GI
Pseudomonas aeruginosa [5] = experiment: Inhibition of biofilm formation in Pseudomonas aeruginosa PAO1 at 250 uM incubated for 6 hrs by crystal violet staining based method; type: functional; details: for inhibition at 250 µM: PAO1, 6 h
Summary of the method: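 P. aeruginosa PA01 biofilm. Cultures grown with or without test compound for 6 h. Biofilm biomass quantified by crystal violet staining (OD550). % inhibition calculated relative to DMSO control.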

[6] = Inhibition of quorum sensing system in Pseudomonas aeruginosa MH602 PlasB::gfp at 31.25 uM incubated for 15 hrs by GFP reporter gene assay; summary of the method: as §1
Pseudomonas aeruginosa [7] = experiment: Toxicity in Pseudomonas aeruginosa MH602 PlasB::gfp assessed as inhibition of bacterial growth at 250 uM incubated for 15 hrs by spectrophotometry; type: organism-based; details: MH602, 15 h, read-out: GI
[8] = Inhibition of quorum sensing system in Pseudomonas aeruginosa MH602 PlasB::gfp at 62.5 uM incubated for 15 hrs by GFP reporter gene assay; summary of the method: as §1
[9] = Inhibition of quorum sensing system in Pseudomonas aeruginosa MH602 PlasB::gfp at 125 uM incubated for 15 hrs by GFP reporter gene assay; summary of the method: as §1

SMILES | inhibition at 62.5 µM (Pseudomonas aeruginosa [1]) [%] | inhibition at 125 µM (Pseudomonas aeruginosa [2]) [%] | inhibition [3] [%] | inhibition at 31.25 µM (Pseudomonas aeruginosa [4]) [%] | inhibition at 250 µM (Pseudomonas aeruginosa [5]) [%] | inhibition [6] [%] | inhibition at 250 µM (Pseudomonas aeruginosa [7]) [%] | inhibition [8] [%] | inhibition [9] [%] | inhibition (Pseudomonas aeruginosa [5])
O=C1C=C(c2ccc(Cl)cc2)CN1 | ≤ 15 | ≤ 15 | 61.5 | ≤ 15 | 9.6 | 22.6 | ≤ 15 | 26.4 | 42.7 | 
C=C1C(c2ccccc2F)=CC(=O)N1CCCC | ≤ 15 | ≤ 15 | 55.3 | ≤ 15 | 52.2 | 38.2 | ≤ 15 | 33.5 | 34.2 | 
C=C1NC(=O)C=C1c1ccc(CC)cc1 | ≤ 15 | ≤ 15 | 67.9 | ≤ 15 | 38.9 | 32.5 | ≤ 15 | 35.1 | 59.6 | 
C=C1C(c2ccc(Br)cc2)=CC(=O)N1c1ccc(C)cc1 | ≤ 15 | ≤ 15 | 61.6 | ≤ 15 | 16.3 | 15.2 | 15 to 30 | 42.7 | 52.6 | 
C=C1NC(=O)C(C)=C1c1ccccc1F | ≤ 15 | ≤ 15 | 54.8 | ≤ 15 |  | 28.8 | ≤ 15 | 31.7 | 48.8 | 
C=C1C(c2ccccc2F)=CC(=O)N1c1cccc(Br)c1 | ≤ 15 | ≤ 15 | 50.5 | ≤ 15 | 40.8 | 29.3 | ≤ 15 | 34.7 | 43.3 | 
C=C1C(c2ccc(Br)cc2)=CC(=O)N1c1ccccc1 | ≤ 15 | ≤ 15 | 78.6 | ≤ 15 | 35.2 | 22 | 15 to 30 | 39.2 | 62 | 
C=C1NC(=O)C=C1c1cccc(Cl)c1 | ≤ 15 | ≤ 15 | 73.3 | ≤ 15 | 47.3 | 26.3 | ≤ 15 | 54.7 | 69.4 | 
C=C1C(c2ccc(Br)cc2)=CC(=O)N1c1ccc(F)cc1 | ≤ 15 | ≤ 15 | 57.9 | ≤ 15 | 27.7 | 9.23 | ≤ 15 | 34.5 | 49.7 | 
C=C1C(c2ccccc2F)=CC(=O)N1c1ccc(Br)cc1 | ≤ 15 | ≤ 15 | 60.7 | ≤ 15 | 49.2 | 39.7 | ≤ 15 | 48.4 | 54.9 | 
C=C1C(c2ccc(Br)cc2)=CC(=O)N1c1cccc(F)c1 | ≤ 15 | ≤ 15 | 50.9 | ≤ 15 | 29.3 | 5.8 | ≤ 15 | 47.7 | 49.1 | 
O=C1C=C(Br)/C(=C/Br)O1 | > 30 | > 30 | 87.5 | 15 to 30 | 87.9 | 65.9 | > 30 | 77 | 83.1 | 
C=C1NC(=O)C=C1c1ccc(OC)cc1 | ≤ 15 | ≤ 15 | 74.4 | ≤ 15 | 38.8 | 37 | 15 to 30 | 44.5 | 62.7 | 
C=C1C(c2ccc(Br)cc2)=CC(=O)N1c1ccc(S(C)(=O)=O)cc1 | ≤ 15 | ≤ 15 | 58.7 | ≤ 15 | 10.3 | 11.2 | 15 to 30 | 31.3 | 58.1 | 
C=C1NC(=O)C=C1c1ccc(C(=O)O)cc1 | ≤ 15 | ≤ 15 | 68 | ≤ 15 | 12.9 | 19.6 | ≤ 15 | 33.6 | 50.8 | 
C=C1C(c2ccc(Br)cc2)=CC(=O)N1c1ccc(OC)cc1 | ≤ 15 | ≤ 15 | 73.3 | ≤ 15 | 54.9 | 14.4 | ≤ 15 | 32.1 | 61.8 | 
COc1ccc(C2=CC(=O)NC2)cc1 | ≤ 15 | ≤ 15 | 66.5 | ≤ 15 |  | 26.9 | ≤ 15 | 27.2 | 48.5 | inactive
C=C1NC(=O)C=C1c1ccccc1F | ≤ 15 | ≤ 15 | 72 | ≤ 15 | 51.3 | 37.8 | ≤ 15 | 58.3 | 69.7 | 
C=C1NC(=O)C=C1c1ccccc1 | ≤ 15 | ≤ 15 | 71.5 | ≤ 15 | 47.6 | 19.6 | ≤ 15 | 31.6 | 59 | 
C=C1NC(=O)C=C1c1ccc([N+](=O)[O-])cc1 | ≤ 15 | ≤ 15 | 80.9 | ≤ 15 | 57.2 | 51.3 | 15 to 30 | 63.5 | 69.9 | 
C=C1C(c2ccc(Br)cc2)=CC(=O)N1c1csc2ccccc12 | ≤ 15 | ≤ 15 | 67.4 | ≤ 15 | 13.2 | 34.1 | 15 to 30 | 42.8 | 55.6 | 
O=C1C=C(c2ccccc2)/C(=C/Br)N1 | 15 to 30 | > 30 | 84.8 | ≤ 15 |  | 56.8 | > 30 | 66.6 | 77.8 | 
C=C1NC(=O)C=C1c1ccc(C)cc1 | ≤ 15 | ≤ 15 | 80.5 | ≤ 15 |  | 36.5 | ≤ 15 | 72.3 | 78.7 | 
O=C1C=C(c2ccc(Br)cc2)/C(=C/Br)N1 | 15 to 30 | > 30 | 82.3 | ≤ 15 |  | 38.2 | > 30 | 53.5 | 53.9 | 
C=C1NC(=O)C(C)=C1c1ccc(Br)cc1 | ≤ 15 | ≤ 15 | 59.6 | ≤ 15 |  | 33.7 | ≤ 15 | 38.1 | 45.2 | 
C=C1NC(=O)C(C)=C1c1ccc(Cl)cc1 | ≤ 15 | ≤ 15 | 47.7 | ≤ 15 |  | 23.7 | ≤ 15 | 33.2 | 38.2 | 
C=C1NC(=O)C(C)=C1c1cccc(C(F)(F)F)c1 | ≤ 15 | ≤ 15 | 47.2 | ≤ 15 |  | 26.3 | ≤ 15 | 33.2 | 47 | 
C=C1C(c2ccccc2F)=CC(=O)N1Cc1ccccc1 | ≤ 15 | ≤ 15 | 55.2 | ≤ 15 |  | 27 | ≤ 15 | 47.5 | 52.4 | 
C=C1NC(=O)C=C1c1ccccc1Cl | ≤ 15 | ≤ 15 | 72 | ≤ 15 |  | 37.8 | ≤ 15 | 58.3 | 69.7 | 
O=C1C=C(c2ccccc2F)/C(=C/Br)N1 | 15 to 30 | > 30 | 86.3 | ≤ 15 |  | 61.5 | > 30 | 75 | 81.3 | 
